Assay results pooled from the literature.
Lines come from different studies, so protocols differ.
Target: MAP/microtubule affinity-regulating kinase 4 (MARK4, Homo sapiens, UniProt Q96L34)
One construct used (Q96L34 1-752): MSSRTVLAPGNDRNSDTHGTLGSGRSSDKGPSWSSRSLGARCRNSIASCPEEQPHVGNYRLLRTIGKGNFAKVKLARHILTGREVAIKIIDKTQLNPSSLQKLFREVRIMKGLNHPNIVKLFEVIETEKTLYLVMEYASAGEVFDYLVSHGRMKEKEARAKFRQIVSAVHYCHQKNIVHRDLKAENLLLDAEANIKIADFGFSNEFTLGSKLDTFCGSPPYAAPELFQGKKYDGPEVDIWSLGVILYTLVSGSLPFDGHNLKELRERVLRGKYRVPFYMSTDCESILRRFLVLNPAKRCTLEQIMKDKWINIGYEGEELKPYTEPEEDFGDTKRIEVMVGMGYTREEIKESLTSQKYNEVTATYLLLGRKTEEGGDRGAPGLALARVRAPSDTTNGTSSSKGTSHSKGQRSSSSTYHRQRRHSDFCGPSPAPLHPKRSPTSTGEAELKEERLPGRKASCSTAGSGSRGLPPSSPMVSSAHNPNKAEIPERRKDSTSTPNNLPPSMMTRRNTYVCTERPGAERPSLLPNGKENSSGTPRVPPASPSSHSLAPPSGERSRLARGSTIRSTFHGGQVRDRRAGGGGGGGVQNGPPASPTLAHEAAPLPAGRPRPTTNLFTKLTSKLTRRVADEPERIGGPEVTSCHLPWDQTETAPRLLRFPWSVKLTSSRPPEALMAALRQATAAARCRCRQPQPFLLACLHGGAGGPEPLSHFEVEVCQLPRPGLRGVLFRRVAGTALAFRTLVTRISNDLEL

The remaining activity of Cc1nn(CC(F)(F)F)cc1Nc1ncc(C2CC2)c(NCCCNC(=O)C2CCC2)n1 is reported as 100% (enzyme activity, inhibitor, radiometric; 1 µM).
N[C@@H]1CCN(c2nccc(-c3cnn4ncccc34)n2)C1 has a remaining binding of 100% (binding; 1 µM).
NS(=O)(=O)c1ccc(CNc2nc(Nc3cccc(NC(=O)N4CCCC4)c3)ncc2Br)cc1 gave a remaining activity of 42% (enzyme activity, inhibitor, radiometric; 1 µM).
With FC(F)(F)Oc1cccc(-c2cnc3ccc(-c4ccncc4)nn23)c1 the activity vs control was 93% (enzyme activity, inhibitor, radiometric; 5 µM).
For C[C@H](c1cccc(C#N)c1)n1cc(Cl)cc(C(N)=O)c1=N, the remaining binding was 99% (cell-free assay, competition with immobilised ligand; 1 µM).
For O=C(NCCCNc1nc(Nc2cccc(CN3CCOCC3)c2)ncc1C1CC1)C1CCC1, the remaining activity was 5% (enzyme activity, inhibitor, radiometric; 1 µM).
With CN1CCN(c2cnc3c(C4CCN(C(=O)c5ccc(OC(F)(F)F)cc5N)CC4)ncnc3c2)CC1 the remaining binding was 100% (cell-free assay, competition with immobilised ligand; 1 µM).
CN1CC(Oc2cnc(C#N)cc2-c2ccn3nc(NC(=O)C4CC4)cc3c2)C1 gave an inhibition of 8% (enzyme activity, inhibitor; 1 µM).
With COc1cc2ncnc(Nc3ccc(F)c(Cl)c3)c2cc1OCCCN1CCOCC1 the remaining signal was 94.2% (cell-free assay; 0.5 µM).
The remaining activity of Cc1nn(CC(F)(F)F)cc1Nc1ncc(Br)c(NCCc2cnc[nH]2)n1 is reported as 49% (enzyme activity, inhibitor, radiometric; 1 µM).
COc1cc2ncnc(Nc3ccc(Oc4ccccc4)c(C)c3C)c2cc1OC has an inhibition of -1% (enzyme activity, inhibitor; 1 µM).
O=C(Nc1cccnn1)N1CCC(=Cc2cccc(Oc3ccc(C(F)(F)F)cn3)c2)CC1 has a remaining binding of 76% (cell-free assay, competition with immobilised ligand; 1 µM).
The remaining activity of COc1cc(Nc2cnc(C#N)c(O[C@H](C)CN(C)C)n2)ncc1-c1cnn(C)c1 is reported as 83% (enzyme activity, inhibitor, radiometric; 10 µM).
The remaining signal of COc1cc(Nc2c(C#N)cnc3cc(OCCCN4CCN(C)CC4)c(OC)cc23)c(Cl)cc1Cl is reported as 60.6% (cell-free assay; 0.5 µM).
With COc1cc(/C=C/C(=O)CC(=O)/C=C/c2ccc(O)c(OC)c2)ccc1O the activity vs control was 74% (enzyme activity, inhibitor; 1 µM).
For CCOCCn1cc(C(=O)Nc2ccc(-n3nc(-c4cccnc4)cc3C(F)(F)F)cn2)ccc1=O, the remaining binding was 100% (cell-free assay, competition with immobilised ligand; 1 µM).
Nc1ncnc2occ(-c3ccc(NC(=O)Nc4cc(C(F)(F)F)ccc4F)cc3)c12 gave a remaining signal of 51% (cell-free assay, inhibitor; 20 µM).
Cc1nn(CC(F)(F)F)cc1Nc1ncc(C2CC2)c(NCc2ccc(S(N)(=O)=O)cc2)n1 gave a remaining activity of 110% (enzyme activity, inhibitor, radiometric; 1 µM).
O=C(N[C@H]1CCCCC/C=C\C2C[C@@]2(C(=O)O)NC(=O)[C@@H]2C[C@@H](Oc3ccncc3)CN2C1=O)OC1CCCC1 (stereo partly shown) has a remaining binding of 100% (binding, competition with immobilised ligand; 1 µM).
With NS(=O)(=O)c1ccc(CNc2nc(Nc3cccc(CN4CCOCC4)c3)ncc2Br)cc1 the remaining activity was 61% (enzyme activity, inhibitor, radiometric; 1 µM).
The remaining binding of CCS(=O)(=O)c1cc2cc(C[C@@](O)(CC(C)(C)c3ccc(F)cc3C(N)=O)C(F)(F)F)[nH]c2cn1 is reported as 100% (cell-free assay, competition with immobilised ligand; 1 µM).
For NS(=O)(=O)c1ccc(CNc2nc(Nc3cccc(NC(=O)N4CCCC4)c3)ncc2C2CC2)cc1, the remaining activity was 89% (enzyme activity, inhibitor, radiometric; 1 µM).
CS(=O)(=O)NCC[C@H](NC(=O)c1cncc2c1cnn2-c1ccc(F)cc1)c1ccnc(S(C)(=O)=O)c1 gave a remaining binding of 78% (cell-free assay, competition with immobilised ligand; 1 µM).
The remaining activity of O=C(NCCCNc1nc(Nc2cccc(NC(=O)N3CCCC3)c2)ncc1C1CC1)C1CCC1 is reported as 7% (enzyme activity, inhibitor, radiometric; 1 µM).
The remaining binding of COc1ccc2c(c1)O[C@@H](c1ccc(OC)c(OC)c1)C[C@H]2NC(=O)C1(c2ccc3c(c2)OC(F)(F)O3)CC1 is reported as 92% (cell-free assay, competition with immobilised ligand; 1 µM).
